Data on 38 sequences can be found in the array DNA melting data of Ke et al. (doi:10.1101/2024.01.08.574731).

Series [1] is described as follows: melting temperature; fluorescence melt of hairpins on a sequencing array, two-state fit, raised by 9.35 °C to match UV melts. The following applies: sodium 0.088 M. The method in brief: (§1)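 Library hairpins on a sequenced MiSeq flow cell carried annealed Cy3 and quencher oligos, and their Cy3 fluorescence was imaged in 50 mM Na-HEPES pH 8.0 with 25 mM NaCl, in 2.5 °C steps up to 60 °C. Signals were normalised to Cy3 before quenching and to control constructs. Melting temperature and folding enthalpy were obtained from bootstrapped two-state fits, combined by inverse-variance weighting across four replicates, and the fitted temperatures were then raised by 9.35 °C to match UV melts.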

The nature of series [2]: folding enthalpy; higher = less favourable; fluorescence melt of hairpins on a sequencing array, two-state fit. As to conditions: sodium 0.088 M. The method in brief:
as §1

For GATCGTAGTCACGATC ((((((....)))))), in series [1], the Tm worked out at 54.1 °C. Further, the folding enthalpy in series [2] was -36.1 kcal/mol.
For GATCGTATACACGATC ((((((....)))))), in that order: 53.9 °C and -38.4 kcal/mol.
Consider GATCGTATCGACGATC ((((((....)))))), for which, in series [1], the Tm came out at 55.2 °C. Moreover, the folding enthalpy in series [2] was -35 kcal/mol.
Taken in the same sequence, the figures for GATCGTATGACGATC ((((((...)))))) were 55.6 °C and -34 kcal/mol.
For GATCGTATGCACGATC ((((((....)))))), the Tm in series [1] amounted to 54.5 °C. Also, the folding enthalpy in series [2] was -26.1 kcal/mol.
For GATCGTATTAACGATC ((((((....)))))), in that order: 55.9 °C and -37.1 kcal/mol.
GATCGTATTTACGATC ((((((....)))))): the Tm in series [1] was 57.6 °C. In series [2], the folding enthalpy was -42.5 kcal/mol.
Taken in the same sequence, the figures for GATCGTCAAGACGATC ((((((....)))))) were 58.7 °C and -37.5 kcal/mol.
Taken in the same sequence, the figures for GATCGTCACAACGATC ((((((....)))))) were 56.9 °C and -39.3 kcal/mol.
Take GATCGTCACGACGATC ((((((....)))))): the Tm in series [1] worked out at 57.8 °C. Besides, in series [2], the folding enthalpy was -43.1 kcal/mol.
For GATCGTCAGAACGATC ((((((....)))))), in that order: 55.1 °C and -35.2 kcal/mol.
Taken in the same sequence, the figures for GATCGTCAGGACGATC ((((((....)))))) were 58.3 °C and -45.6 kcal/mol.
For GATCGTCCACACGATC ((((((....)))))), in that order: 53.9 °C and -34.7 kcal/mol.
Consider GATCGTCCGGACGATC ((((((....)))))), for which, in series [1], the Tm stood at 62.8 °C. For the same sequence, the folding enthalpy in series [2] was -52.6 kcal/mol.
Taken in the same sequence, the figures for GATCGTCGAAACGATC ((((((....)))))) were 53.5 °C and -38.3 kcal/mol.
For GATCGTCGAACGATC ((((((...)))))), in that order: 53.1 °C and -33.9 kcal/mol.
For GATCGTCGACACGATC ((((((....)))))), in that order: 52.2 °C and -43.9 kcal/mol.
For GATCGTCGCTACGATC ((((((....)))))), the Tm in series [1] worked out at 55 °C. In addition, the folding enthalpy in series [2] is -41.6 kcal/mol.
As to GATCGTCGGTACGATC ((((((....)))))), the Tm in series [1] was 53.8 °C. Moreover, in series [2], the folding enthalpy is -27.3 kcal/mol.
Taken in the same sequence, the figures for GATCGTCGTAACGATC ((((((....)))))) were 57.1 °C and -48.4 kcal/mol.
For GATCGTCTCACGATC ((((((...)))))), in that order: 57.4 °C and -40.6 kcal/mol.
Taken in the same sequence, the figures for GATCGTCTGACGATC ((((((...)))))) were 54 °C and -51.7 kcal/mol.
Turning to GATCGTCTTACGATC ((((((...)))))), the Tm in series [1] is 57.1 °C. For the same sequence, the folding enthalpy in series [2] was -34.8 kcal/mol.
Taken in the same sequence, the figures for GATCGTGACAACGATC ((((((....)))))) were 63.5 °C and -38.4 kcal/mol.
Taken in the same sequence, the figures for GATCGTGAGAACGATC ((((((....)))))) were 59.3 °C and -31.5 kcal/mol.
For GATCGTGAGTACGATC ((((((....)))))), in that order: 54 °C and -31.4 kcal/mol.
For the sequence GATCGTGCAGACGATC ((((((....)))))), the Tm in series [1] was 58.9 °C. Moreover, the folding enthalpy in series [2] was -40.9 kcal/mol.
Regarding GATCGTGCTAACGATC ((((((....)))))), the Tm in series [1] was determined as 66.3 °C. In addition, the folding enthalpy in series [2] is -37.7 kcal/mol.
For the sequence GATCGTGGACACGATC ((((((....)))))), the Tm in series [1] is 65.6 °C. For the same sequence, the folding enthalpy in series [2] was -40.2 kcal/mol.
Taken in the same sequence, the figures for GATCGTGGCGACGATC ((((((....)))))) were 61.4 °C and -29.9 kcal/mol.
Taken in the same sequence, the figures for GATCGTGGTCACGATC ((((((....)))))) were 57.7 °C and -41.9 kcal/mol.
Taken in the same sequence, the figures for GATCGTGTGAACGATC ((((((....)))))) were 62.7 °C and -39.2 kcal/mol.
Take GATCGTGTGGACGATC ((((((....)))))): in series [1], the Tm turned out to be 55.7 °C. Also, in series [2], the folding enthalpy is -38 kcal/mol.
With GATCGTTAACACGATC ((((((....)))))), the Tm in series [1] was determined as 52.3 °C. Further, the folding enthalpy in series [2] was -37.9 kcal/mol.
As for GATCGTTACAACGATC ((((((....)))))), the Tm in series [1] amounted to 57.3 °C. Besides, in series [2], the folding enthalpy is -39 kcal/mol.
Taken in the same sequence, the figures for GATCGTTACGACGATC ((((((....)))))) were 57.1 °C and -39.9 kcal/mol.
For GATCGTTATAACGATC ((((((....)))))), in that order: 56.7 °C and -40.1 kcal/mol.
Taken in the same sequence, the figures for GATCGTTATTACGATC ((((((....)))))) were 56.1 °C and -39.8 kcal/mol.
